{"source": "paper PMC10825549", "about": "(JID Innovations, 2023)", "key": {"[1]": {"target": "CYP3A4 (Homo sapiens, UniProt P08684)", "sequence (P08684 whole entry)": "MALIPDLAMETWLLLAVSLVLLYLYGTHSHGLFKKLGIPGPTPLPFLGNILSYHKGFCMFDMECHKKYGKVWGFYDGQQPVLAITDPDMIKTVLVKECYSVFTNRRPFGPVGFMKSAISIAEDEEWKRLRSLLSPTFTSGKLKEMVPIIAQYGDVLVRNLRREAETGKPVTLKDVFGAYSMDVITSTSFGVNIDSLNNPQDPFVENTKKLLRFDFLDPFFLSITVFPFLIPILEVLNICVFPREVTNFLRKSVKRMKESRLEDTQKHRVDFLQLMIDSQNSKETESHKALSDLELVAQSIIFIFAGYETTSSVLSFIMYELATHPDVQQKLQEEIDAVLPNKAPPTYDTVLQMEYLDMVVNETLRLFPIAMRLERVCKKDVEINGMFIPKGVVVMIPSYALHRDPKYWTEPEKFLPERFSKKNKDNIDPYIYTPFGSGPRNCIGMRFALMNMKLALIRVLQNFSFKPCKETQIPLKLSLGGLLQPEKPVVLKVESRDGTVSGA", "test": "Cytochrome P450 phenotyping", "assay_type": "in vitro ADME", "details": "recombinant human CYP3A4; with NADPH; 30 minutes; n = 1", "method_in_brief": "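Recombinant human CYP3A4 was prepared at 100 nM, and a 2 μM dosing solution of test compound in DMSO was added on ice. After prewarming, 8 mM NADPH solution or blank buffer was added for 30 minutes. Acetonitrile with internal standard stopped the reaction. The plate was shaken and centrifuged, and the supernatant was analysed by LC-MS/MS; n = 1.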"}, "[2]": {"target": "CYP2C8 (Homo sapiens, UniProt P10632)", "sequence (P10632 whole entry)": "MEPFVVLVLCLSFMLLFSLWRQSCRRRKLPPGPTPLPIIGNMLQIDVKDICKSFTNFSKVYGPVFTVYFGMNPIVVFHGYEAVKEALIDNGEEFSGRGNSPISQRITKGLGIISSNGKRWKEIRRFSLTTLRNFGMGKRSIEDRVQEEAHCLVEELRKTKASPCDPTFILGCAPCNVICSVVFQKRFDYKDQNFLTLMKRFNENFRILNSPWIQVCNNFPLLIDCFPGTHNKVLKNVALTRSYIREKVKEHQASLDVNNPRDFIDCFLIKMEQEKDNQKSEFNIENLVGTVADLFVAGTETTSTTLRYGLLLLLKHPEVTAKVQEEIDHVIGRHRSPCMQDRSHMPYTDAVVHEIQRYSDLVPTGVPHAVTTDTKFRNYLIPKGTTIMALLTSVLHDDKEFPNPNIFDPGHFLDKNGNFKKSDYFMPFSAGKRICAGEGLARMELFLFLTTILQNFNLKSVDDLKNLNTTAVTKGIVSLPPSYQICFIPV", "test": "Cytochrome P450 phenotyping", "assay_type": "in vitro ADME", "details": "recombinant human CYP2C8; with NADPH; 60 minutes; n = 1", "method_in_brief": "(§1)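 Recombinant human CYPs prepared at CYP1A2 200 nM, CYP2B6/2C8 250 nM, CYP2C9 100 nM, CYP2D6 50 nM. Test compound added as 2 μM DMSO dosing solution on ice. Plate prewarmed, then 8 mM NADPH solution or blank buffer added. Incubation 60 min (1A2, 2B6, 2C8) or 30 min (2C9, 2D6). Stopped with acetonitrile plus internal standard; supernatant by LC-MS/MS; n = 1.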"}, "[3]": {"tested_on": "IFN-γ", "test": "Human whole blood potency, blockade of IFN-γ", "assay_type": "cell-based", "details": "unpublished data"}, "[4]": {"tested_on": "IL-4", "test": "Human whole blood potency, blockade of IL-4", "assay_type": "cell-based", "details": "unpublished data"}, "[5]": {"target": "CYP1A2 (Homo sapiens, UniProt P05177)", "sequence (P05177 whole entry)": "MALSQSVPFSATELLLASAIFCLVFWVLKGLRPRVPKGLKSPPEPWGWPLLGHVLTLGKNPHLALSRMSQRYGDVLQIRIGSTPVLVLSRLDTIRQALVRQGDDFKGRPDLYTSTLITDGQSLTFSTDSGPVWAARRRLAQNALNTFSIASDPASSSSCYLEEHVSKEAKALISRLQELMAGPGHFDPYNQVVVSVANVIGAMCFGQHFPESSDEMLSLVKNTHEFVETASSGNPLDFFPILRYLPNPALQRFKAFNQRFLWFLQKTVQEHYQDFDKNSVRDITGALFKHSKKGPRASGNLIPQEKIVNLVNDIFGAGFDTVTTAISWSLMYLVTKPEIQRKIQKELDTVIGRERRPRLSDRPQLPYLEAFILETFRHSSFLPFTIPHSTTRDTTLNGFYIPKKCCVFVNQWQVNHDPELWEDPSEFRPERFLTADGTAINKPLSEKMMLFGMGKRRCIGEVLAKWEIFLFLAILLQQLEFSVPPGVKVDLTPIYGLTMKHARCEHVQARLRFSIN", "test": "Cytochrome P450 phenotyping", "assay_type": "in vitro ADME", "details": "recombinant human CYP1A2; with NADPH; 60 minutes; n = 1", "method_in_brief": "as §1"}, "[6]": {"target": "CYP2D6 (Homo sapiens, UniProt P10635)", "sequence (P10635 whole entry)": "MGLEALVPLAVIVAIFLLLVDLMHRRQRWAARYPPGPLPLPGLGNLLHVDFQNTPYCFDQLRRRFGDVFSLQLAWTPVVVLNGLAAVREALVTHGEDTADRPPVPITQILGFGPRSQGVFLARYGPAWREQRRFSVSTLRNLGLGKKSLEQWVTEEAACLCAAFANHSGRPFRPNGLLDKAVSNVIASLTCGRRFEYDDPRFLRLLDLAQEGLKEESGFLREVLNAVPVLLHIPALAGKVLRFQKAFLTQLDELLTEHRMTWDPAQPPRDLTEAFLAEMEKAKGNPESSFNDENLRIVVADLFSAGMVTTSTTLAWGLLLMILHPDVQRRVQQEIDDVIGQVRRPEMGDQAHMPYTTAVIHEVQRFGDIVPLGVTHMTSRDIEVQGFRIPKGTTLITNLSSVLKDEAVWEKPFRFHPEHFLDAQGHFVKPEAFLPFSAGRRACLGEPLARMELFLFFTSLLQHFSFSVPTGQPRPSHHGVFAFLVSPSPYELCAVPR", "test": "Cytochrome P450 phenotyping", "assay_type": "in vitro ADME", "details": "recombinant human CYP2D6; with NADPH; 30 minutes; n = 1", "method_in_brief": "as §1"}, "[7]": {"target": "CYP2C9 (Homo sapiens, UniProt P11712)", "sequence (P11712 whole entry)": "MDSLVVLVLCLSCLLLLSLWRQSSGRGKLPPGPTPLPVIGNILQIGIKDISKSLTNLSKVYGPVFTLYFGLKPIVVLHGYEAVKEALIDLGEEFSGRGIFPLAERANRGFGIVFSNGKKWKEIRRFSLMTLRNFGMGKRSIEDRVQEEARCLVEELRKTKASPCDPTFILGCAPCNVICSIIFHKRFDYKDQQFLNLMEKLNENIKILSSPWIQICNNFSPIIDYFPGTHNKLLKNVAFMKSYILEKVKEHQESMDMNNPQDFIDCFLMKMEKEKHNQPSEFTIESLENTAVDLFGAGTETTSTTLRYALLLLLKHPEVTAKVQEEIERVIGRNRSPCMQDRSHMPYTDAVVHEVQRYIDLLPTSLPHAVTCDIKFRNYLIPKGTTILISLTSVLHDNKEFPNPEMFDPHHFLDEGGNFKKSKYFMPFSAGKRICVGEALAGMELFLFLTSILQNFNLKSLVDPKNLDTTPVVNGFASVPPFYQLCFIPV", "test": "Cytochrome P450 phenotyping", "assay_type": "in vitro ADME", "details": "recombinant human CYP2C9; with NADPH; 30 minutes; n = 1", "method_in_brief": "as §1"}}}
{"smiles": "Cc1ncc2n1-c1ccc(Cl)cc1C(c1ccccc1F)=NC2", "note": "[midazolam, reference compound]", "values": [{"measurement": "Percentage Remaining", "setting": "[1]", "value": 0.252, "unit": "%"}]}
{"smiles": "CC(=O)O[C@H]1C(=O)[C@@]2(C)[C@H]([C@H](OC(=O)c3ccccc3)[C@]3(O)C[C@H](OC(=O)[C@H](O)[C@@H](NC(=O)c4ccccc4)c4ccccc4)C(C)=C1C3(C)C)[C@]1(OC(C)=O)CO[C@@H]1C[C@@H]2O", "note": "[paclitaxel, reference compound]", "values": [{"measurement": "Percentage Remaining", "setting": "[2]", "value": 0.852, "unit": "%"}]}
{"smiles": "N#CC[C@H](C1CCCC1)n1cc(-c2ncnc3[nH]ccc23)cn1", "note": "[ruxolitinib]", "values": [{"measurement": "level required for blockade of IFN-γ (human whole blood potency)", "setting": "[3]", "value": 305, "unit": "nM"}, {"measurement": "level required for blockade of IL-4 (human whole blood potency)", "setting": "[4]", "value": 564, "unit": "nM"}]}
{"smiles": "CCOc1ccc(NC(C)=O)cc1", "note": "[phenacetin, reference compound]", "values": [{"measurement": "Percentage Remaining", "setting": "[5]", "value": 15.1, "unit": "%"}]}
{"smiles": "CCc1cccc2cc(C(O)CNC(C)(C)C)oc12", "note": "(stereo not shown) [bufuralol]", "values": [{"measurement": "Percentage Remaining", "setting": "[6]", "value": 2.48, "unit": "%"}]}
{"smiles": "O=C(O)Cc1ccccc1Nc1c(Cl)cccc1Cl", "note": "[diclofenac]", "values": [{"measurement": "Percentage Remaining", "setting": "[7]", "value": 2.83, "unit": "%"}]}
